The source made the active and inactive calls. The rule behind the calls is not given here.
Experiments:
Leishmania donovani [1] = experiment: Antileishmanial activity against Leishmania donovani MHOM/IN/80/Dd8 promastigotes harboring luciferase reporter gene at 50 uM after 48 hrs by Steady-Glo luminescence assay relative to control; type: functional; details: for inhibition at 50 µM: MHOM/IN/80/Dd8, 48 h
How it was run: (§1)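 Luciferase-expressing L. donovani Dd8 promastigotes were grown at 24 °C in M199 with 10% heat-inactivated FBS and G418 20 μg/mL. They were treated at varied concentrations for 24 and 48 h, and inhibition was read as relative luminescence units versus untreated control. IC50 was from dose–response; screening values are mean ± SD of at least three experiments in duplicate.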

Leishmania donovani [2] = experiment: Antileishmanial activity against Leishmania donovani MHOM/IN/80/Dd8 promastigotes harboring luciferase reporter gene at 25 uM after 48 hrs by Steady-Glo luminescence assay relative to control; type: functional; details: for inhibition at 25 µM: MHOM/IN/80/Dd8, 48 h; how it was run: as §1
Leishmania donovani [3] = experiment: Antileishmanial activity against Leishmania donovani MHOM/IN/80/Dd8 amastigotes harboring luciferase reporter gene infected in mouse J774 cells at 50 uM after 48 hrs by Steady-Glo luminescence assay relative to control; type: functional; details: for inhibition at 50 µM: MHOM/IN/80/Dd8, J774, 48 h
How it was run: (§2)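 Infection of J774 macrophages with L. donovani Dd8 promastigotes at a 1:8 cell:parasite ratio. Compounds were diluted 2-fold in RPMI over 3.125–100 μM final and applied for 48 h. Amastigote inhibition was read by luciferase (RLU) or by Giemsa count of amastigotes per 100 macrophages. IC50 was from dose–response; n = 3 independent experiments done in replicate.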

Leishmania donovani [4] = experiment: Antileishmanial activity against Leishmania donovani MHOM/IN/80/Dd8 amastigotes harboring luciferase reporter gene infected in mouse J774 cells at 25 uM after 48 hrs by Steady-Glo luminescence assay relative to control; type: functional; details: for inhibition at 25 µM: MHOM/IN/80/Dd8, J774, 48 h; how it was run: as §2
Leishmania donovani [5] = experiment: Antileishmanial activity against Leishmania donovani MHOM/IN/80/Dd8 amastigotes harboring luciferase reporter gene infected in mouse J774 cells after 48 hrs by Steady-Glo luminescence assay; type: functional, organism-based; details: MHOM/IN/80/Dd8, J774, 48 h; how it was run: as §2
Leishmania donovani [6] = experiment: Antileishmanial activity against Leishmania donovani MHOM/IN/80/Dd8 amastigotes harboring luciferase reporter gene infected in mouse J774 cells after 48 hrs by Giemsa staining-based microscopic assay; type: functional, organism-based; details: MHOM/IN/80/Dd8, J774, 48 h; how it was run: as §2
[7] = Selectivity index, ratio of CC50 for […] Vero cells to IC50 for antileishmanial activity against Leishmania donovani MHOM/IN/80/Dd8 harboring luciferase reporter gene; type: toxicity
How it was run: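 J774 macrophages and Vero cells were exposed to 12.5–400 μM for 48 h, with viability by MTT. CC50 was derived, and SI was calculated as CC50 divided by anti-amastigote IC50 in each cell type.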

Leishmania donovani [8] = experiment: Antileishmanial activity against Leishmania donovani MHOM/IN/80/Dd8 promastigotes infected in BALB/c mouse assessed as reduction in parasite load in spleen at 25 mg/kg, po administered once daily for 5 days measured 7 days post dose by giemsa staining-based assay relative to control; type: functional; parameters: scale not given: the % may be the effect or the level left
How it was run: (§3)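 Reference-drug arm of the same infection model (BALB/c mice, 15-day infection, 2 × 10^7 promastigotes iv). Drug was suspended in triple distilled water and given orally at 25 mg/kg/day for 5 days, 5 mice per group. Hepatic and splenic burden was taken at day 7 post-treatment by Giemsa stamp smears, as LDU.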

Leishmania donovani [9] = experiment: Antileishmanial activity against Leishmania donovani MHOM/IN/80/Dd8 promastigotes infected in BALB/c mouse assessed as reduction in parasite load in liver at 25 mg/kg, po administered once daily for 5 days measured 7 days post dose by giemsa staining-based assay relative to control; type: functional; parameters: scale not given: the % may be the effect or the level left; how it was run: as §3
[10] = Toxicity in BALB/c mouse infected with Leishmania donovani MHOM/IN/80/Dd8 promastigotes assessed as death at 25 mg/kg, po administered once daily for 5 days measured up to 7 days post dose; type: organism-based; details: in vivo
How it was run: (§4)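 BALB/c mice (20 ± 2 g) were infected by tail-vein injection of 2 × 10^7 stationary-phase promastigotes. From day 15 they were given miltefosine 25 mg/kg orally, suspended in triple-distilled water, daily for 5 days, and killed at day 7 post-treatment. Survival, health and body weight were monitored; 5 mice per group.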

[11] = Toxicity in BALB/c mouse infected with Leishmania donovani MHOM/IN/80/Dd8 promastigotes assessed as effect on health at 25 mg/kg, po administered once daily for 5 days measured up to 7 days post dose; type: organism-based; details: in vivo; how it was run: as §4
[12] = Toxicity in BALB/c mouse infected with Leishmania donovani MHOM/IN/80/Dd8 promastigotes assessed as reduction in body weight at 25 mg/kg, po administered once daily for 5 days measured up to 7 days post dose; type: organism-based; details: in vivo; how it was run: as §4
[13] = Selectivity index, ratio of CC50 for mouse J774 cells to IC50 for antileishmanial activity against Leishmania donovani MHOM/IN/80/Dd8 harboring luciferase reporter gene
Leishmania donovani [14] = experiment: Induction of mitochondrial potential loss in Leishmania donovani MHOM/IN/80/Dd8 promastigotes assessed as shift in red to green fluorescence at 50 uM by JC1 dye-based flow cytometry (reference value: 7.37%); type: functional
Leishmania donovani [15] = experiment: Antileishmanial activity against Leishmania donovani MHOM/IN/80/Dd8 promastigotes infected in BALB/c mouse assessed as reduction in parasite load in spleen at 50 mg/kg, ip administered once daily for 5 days measured 7 days post dose by giemsa staining-based assay relative to control; type: functional; parameters: scale not given: the % may be the effect or the level left
How it was run: (§5)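 Hamster-passaged strain was transformed to promastigotes. Stationary-phase cells (2 × 10^7 in 0.2 mL PBS) were injected into the tail vein of BALB/c mice. From day 15 post-infection, mice received compound ip in 8% DMSO in PBS for 5 consecutive days, 5 mice per group. Mice were killed day 7 post-treatment. Liver and spleen burden was read from Giemsa-stained stamp smears as LDU.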

Leishmania donovani [16] = experiment: Antileishmanial activity against Leishmania donovani MHOM/IN/80/Dd8 promastigotes infected in BALB/c mouse assessed as reduction in parasite load in liver at 50 mg/kg, ip administered once daily for 5 days measured 7 days post dose by giemsa staining-based assay relative to control; type: functional; parameters: scale not given: the % may be the effect or the level left; how it was run: as §5
[17] = Toxicity in BALB/c mouse infected with Leishmania donovani MHOM/IN/80/Dd8 promastigotes assessed as death at 12.5 to 200 mg/kg, ip administered once daily for 5 days measured up to 7 days post dose; type: organism-based; details: in vivo
How it was run: (§6)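 BALB/c mice (20 ± 2 g) were infected by tail-vein injection of 2 × 10^7 stationary-phase promastigotes. At day 15 they received ip doses in 8% DMSO/PBS for 5 consecutive days and were killed at day 7 post-treatment. Survival, general health and body weight were monitored; 5 mice per group.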

[18] = Toxicity in BALB/c mouse infected with Leishmania donovani MHOM/IN/80/Dd8 promastigotes assessed as effect on health at 12.5 to 200 mg/kg, ip administered once daily for 5 days measured up to 7 days post dose; type: organism-based; details: in vivo; how it was run: as §6
[19] = Toxicity in BALB/c mouse infected with Leishmania donovani MHOM/IN/80/Dd8 promastigotes assessed as reduction in body weight at 12.5 to 200 mg/kg, ip administered once daily for 5 days measured up to 7 days post dose; type: organism-based; details: in vivo; how it was run: as §6
[20] = Toxicity in BALB/c mouse infected with Leishmania donovani MHOM/IN/80/Dd8 promastigotes assessed as death at 50 mg/kg, ip administered once daily for 5 days measured up to 7 days post dose; type: organism-based; details: in vivo; how it was run: as §6
[21] = Toxicity in BALB/c mouse infected with Leishmania donovani MHOM/IN/80/Dd8 promastigotes assessed as effect on health at 50 mg/kg, ip administered once daily for 5 days measured up to 7 days post dose; type: organism-based; details: in vivo; how it was run: as §6
[22] = Toxicity in BALB/c mouse infected with Leishmania donovani MHOM/IN/80/Dd8 promastigotes assessed as reduction in body weight at 50 mg/kg, ip administered once daily for 5 days measured up to 7 days post dose; type: organism-based; details: in vivo; how it was run: as §6

SMILES | inhibition at 50 µM (Leishmania donovani [1]) [%] | inhibition at 25 µM (Leishmania donovani [2]) [%] | inhibition at 50 µM (Leishmania donovani [3]) [%] | inhibition at 25 µM (Leishmania donovani [4]) [%] | other results
Cc1ncc([N+](=O)[O-])n1CCOc1ccc(-c2cc(-c3ccccc3F)c3cc(Cl)ccc3n2)cc1 | 59.1 | 34.4 | 63.6 | 23.4 | –
Cc1ncc([N+](=O)[O-])n1CCOc1cccc(-c2cc(-c3ccccc3)c3cc([N+](=O)[O-])ccc3n2)c1 | – | – | 10.4 | – | inhibition (Leishmania donovani [1]): inactive; inhibition (Leishmania donovani [2]): inactive; inhibition (Leishmania donovani [4]): inactive
Cc1ncc([N+](=O)[O-])n1CCOc1cccc(-c2cc(-c3ccccc3)c3cc(Br)ccc3n2)c1 | 60.8 | 30.2 | 65.3 | 29.5 | –
Cc1ncc([N+](=O)[O-])n1CCOc1ccc(-c2cc(-c3ccccc3)c3ccccc3n2)cc1 | 93.2 | 78.2 | 67.7 | 45.3 | –
CCCCCCCCCCCCCCCCOP(=O)([O-])OCC[N+](C)(C)C [MILTEFOSINE] | 99.5 | 97.2 | 99.2 | 98.3 | IC50 (Leishmania donovani [5]): 9.59 µM; IC50 (Leishmania donovani [6]): 9.59 µM; selectivity ratio [7]: 5.3; Activity (Leishmania donovani [8]): >98%; Activity (Leishmania donovani [9]): >98%; Activity [10]: Non-Toxic; Activity [11]: Non-Toxic; Activity [12]: Non-Toxic; selectivity ratio [13]: 5.8
Cc1ncc([N+](=O)[O-])n1CCOc1cccc(-c2cc(-c3ccccc3F)c3cc(Cl)ccc3n2)c1 | – | – | 12.1 | – | inhibition (Leishmania donovani [1]): inactive; inhibition (Leishmania donovani [2]): inactive; inhibition (Leishmania donovani [4]): inactive
Cc1ncc([N+](=O)[O-])n1CCOc1cccc(-c2cc(-c3ccccc3Cl)c3cc(Cl)ccc3n2)c1 | 26 | 12.3 | – | – | inhibition (Leishmania donovani [3]): inactive; inhibition (Leishmania donovani [4]): inactive
N#CC(C#N)=NNc1cccc(Cl)c1 [CARBONYL CYANIDE M-CHLOROPHENYLHYDRAZONE] | – | – | – | – | Activity (Leishmania donovani [14]): 95.49%
Cc1ncc([N+](=O)[O-])n1CCOc1ccc(-c2cc(-c3ccccc3)c3ccc(Br)cc3n2)cc1 | 63.9 | 41.3 | 60.3 | 33.8 | –
Cc1ncc([N+](=O)[O-])n1CCOc1ccc(-c2cc(-c3ccccc3Cl)c3cc(Cl)ccc3n2)cc1 | 61.7 | 38.2 | 27.2 | 12.1 | –
Cc1ncc([N+](=O)[O-])n1CCOc1cccc(-c2cc(-c3ccccc3)c3ccccc3n2)c1 | 63 | 43 | 66.4 | 31.2 | –
Cc1ncc([N+](=O)[O-])n1CCOc1cccc(-c2cc(-c3ccccc3)c3cc(Cl)ccc3n2)c1 | 58.2 | 41.2 | 59.2 | 38.2 | –
Cc1ncc([N+](=O)[O-])n1CCOc1ccc(-c2cc(-c3ccccc3)c3cc(Cl)ccc3n2)cc1 | 65.8 | 45.3 | 64.4 | 34.2 | –
Cc1ncc([N+](=O)[O-])n1CCO [METRONIDAZOLE] | 62.2 | 41.3 | 68.1 | 31.2 | Activity (Leishmania donovani [15]): 36.6%; Activity (Leishmania donovani [16]): 40.8%; Activity [17]: Non-Toxic; Activity [18]: Non-Toxic; Activity [19]: Non-Toxic; Activity [10]: Non-Toxic; Activity [11]: Non-Toxic; Activity [12]: Non-Toxic; Activity [20]: Non-Toxic; Activity [21]: Non-Toxic; Activity [22]: Non-Toxic
c1ccc2ncccc2c1 [QUINOLINE] | 80.2 | 42.4 | 83.6 | 64.5 | Activity (Leishmania donovani [15]): 55.2%; Activity (Leishmania donovani [16]): 58.2%; Activity [17]: Non-Toxic; Activity [18]: Non-Toxic; Activity [19]: Non-Toxic; Activity [10]: Non-Toxic; Activity [11]: Non-Toxic; Activity [12]: Non-Toxic; Activity [20]: Non-Toxic; Activity [21]: Non-Toxic; Activity [22]: Non-Toxic

From ChEMBL document CHEMBL4396890, “Synthesis, Biological Evaluation, Structure-Activity Relationship, and Mechanism of Action Studies of Quinoline-Metronidazole Derivatives Against Experimental Visceral Leishmaniasis” (J Med Chem, 2019)
